# Laboratory results taken from PMC4827469 (ACS Central Science, 2015).
# Where two headings read alike, the source gives them in different places.
# Tests used:
# [1] = test system: A549 subcutaneous xenografts; details: NOD/SCID mice, 2 weeks of oral 30 and 60 mg/kg ref 18; cited from earlier work
# HepG2 [2] = details: HepG2, 5% FBS, 48 h incubation, SRB stain ref 2a; cited from earlier work
# PANC-1 [3] = details: read-out: IC50 reported in the lit.; PANC-1 (48 h), ATCC, SRB assay ref 2f; cited from earlier work
# Hep 3B tumor model = details: initial tumor sizes 50–70 mm^3 ref 2a, 19; cited from earlier work
# Hep3B = details: 5% FBS, 48 h incubation, SRB stain ref 2a; cited from earlier work
# A549 [4] = details: read-out: IC50 reported in the lit.; A549 (12 h), KMUH ref 2c; cited from earlier work
# PANC-1 [5] = assay: in vitro cytotoxicity assay; assay type: cell-based; details: Homo sapiens, PANC-1, 48 h
# [6] = metabolite identification/biotransformation, mouse liver microsomes; assay type: in vitro ADME; details: 1 mg/ml protein, 5 µM drug, 1 mM NADPH, 37 °C
# A549 [7] = assay: in vitro cytotoxicity assay; assay type: cell-based, human
# [8] = metabolite identification/biotransformation, rat liver microsomes; assay type: in vitro ADME
# H838 tumor cell line = H838 tumor cell line ref 23 (Ho et al., Biomed. Pharmacother. 2014); cited from earlier work
# [9] = metabolite identification/biotransformation, human liver microsomes; assay type: in vitro ADME
# [10] = test system: panel of human tumor cell lines; assay: panel of human tumor cell lines in vitro; assay type: cell-based
# Outline: (§1)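 Cells grown in medium with 10% FBS and exposed to test compound for 72 h. Viability read by MTS or MTT stain, and IC50 derived from the readings.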
# [11] = test system: Hep 3B HCC tumor xenografts; assay: in vivo antitumor activity, subcutaneous Hep3B HCC xenograft in NSG mice; set-up: species or system mouse; details: female NSG mice, 50 mg/kg ip daily for 14 days
# Outline: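 Hep 3B hepatocellular carcinoma xenograft in mice, dosed per schedule. Paclitaxel positive control given iv at 24 mg/kg qd×5. Tumor growth inhibition, body weight and signs of toxicity monitored. Error given as SE computed from the average deviation.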
# LNCaP = details: read-out: IC50 reported in the lit.; natural product, LNCaP (CCRC-60088) ref 1; cited from earlier work
# [12] = mouse pharmacokinetic study; assay type: in vivo; details: male, Balb/C, whole blood, 50 mg/kg
# HepG2 [13] = assay: in vitro cytotoxicity assay; assay type: cell-based; details: Homo sapiens, HepG2, 72 h, read-out: IC50 (72 h)
# Outline: as §1
# H441 [14] = assay: in vitro cytotoxicity assay; assay type: cell-based; details: Homo sapiens, NCI-H441, 72 h, read-out: IC50 (72 h)
# Outline: as §1
# AsPC-1 [15] = details: read-out: IC50 reported in the lit.; AsPC-1 (48 h), ATCC, SRB assay ref 2f; cited from earlier work
# AsPC-1 [16] = assay: in vitro cytotoxicity assay; assay type: cell-based; details: Homo sapiens, ASPC1, 48 h
# H441 [17] = details: read-out: IC50 reported in the lit.; H441, KMUH ref 2c; cited from earlier work
# MDA-MB-231 = details: read-out: IC50 reported in the lit.; natural product, MDA-MB-231 (CCRC-60425) ref 1; cited from earlier work
smiles,measurement,setting,value
"COC1=C(OC)[C@H](O)[C@H](C/C=C(\C)CC/C=C(\C)CCC=C(C)C)[C@@H](C)C1=O [Compound 1, Antroquinonol A]",antitumor effect reported,[1],tumor growth suppression
same,GI50,HepG2 [2],220 nM
same,IC50,PANC-1 [3],19 µM
same,antitumor activity reported in the literature,Hep 3B tumor model,statistically significant antitumor activity
same,GI50,Hep3B,> 30 µM
same,IC50,A549 [4],25 µM
same,IC50,PANC-1 [5],> 25 µM
same,biotransformation in liver microsomes,[6],rapidly converted to a major metabolite
same,fold more potent than previously reported,A549 [7]; A549,~4 fold
same,IC50,"A549 [7]; Homo sapiens, A549, 12 h, A549 (12 h) (ATCC), 1 triplicate, 15 duplicate",6.7 ± 2.5 µM
same,biotransformation in liver microsomes,[8],rapidly converted to a major metabolite
same,IC50,H838 tumor cell line,~3000 nM
same,biotransformation in liver microsomes,[9],rapidly converted to a major metabolite
same,fold less cytotoxic than reported for the natural product,[10]; cell lines of Table 1 except A549,3–70 fold
same,cytotoxicity in tumor cell line panel,[10]; panel of Table 1,only micromolar activity
same,tolerability,[11],generally well-tolerated with no overt signs of toxicity
same,weight loss,[11],~4%
same,IC50,LNCaP,6.1 ± 0.07 µM
same,AUC(0-t),[12]; ip,2.29 ± 0.142 µM·h
same,Cmax,[12]; ip,457 ± 45 nM
same,Tmax,[12]; ip,4 ± 3 h
same,AUC(0-t),[12]; po,0.266 ± 0.088 µM·h
same,Cmax,[12]; po,79 ± 52 nM
same,Tmax,[12]; po,2 ± 1 h
same,IC50,HepG2 [13],> 25 µM
same,IC50,H441 [14],> 25 µM
same,IC50,AsPC-1 [15],20 µM
same,IC50,AsPC-1 [16],> 25 µM
same,IC50,H441 [17],25 µM
same,IC50,MDA-MB-231,2600 ± 50 nM
